Data set [1] has as its system Staphylococcus aureus. The data set can be described thus: Bactericidal activity against Staphylococcus aureus E19977 assessed as log reduction in cfu at 20 mg/liter after 24 hrs by time-kill study. The data set is classed as functional, organism-based. The essentials:
(§1)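 In vitro kinetic model simulating antibiotic elimination without inoculum change. Exponential-phase E19977 was added at a final 10^6.3 CFU/ml. Starting drug concentration matched the human free peak, with the human half-life simulated. Samples were plated on 5% blood agar at 0, 2, 4, 6, 8, 12 and 24 h, with growth controls in each run. Results are shown as mean and range, n = 2.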

Data set [2] concerns Staphylococcus aureus. The data set can be described thus: Bacteriostatic activity against Staphylococcus aureus E19977 assessed as log reduction in cfu at 0.5 mg/liter upto 8 hrs by time-kill study. The data set is classed as functional, organism-based.
In data set [3] the test system is Staphylococcus aureus. The experiment in a line: Antibacterial activity against Staphylococcus aureus E19977 by Etest. The format is functional.
Data set [4] concerns Staphylococcus aureus. The experiment in a line: Bactericidal activity against Staphylococcus aureus E19977 assessed as log reduction in cfu at 2 mg/liter after 24 hrs by time-kill study. The format is functional, organism-based. The essentials: as §1
Data set [5] concerns Staphylococcus aureus. The experiment in a line: Bactericidal activity against Staphylococcus aureus E19977 assessed as log reduction in cfu at 0.5 mg/liter after 24 hrs by time-kill study. The format is functional, organism-based. In short, it runs like this: as §1
The test system of data set [6] is Staphylococcus aureus. The experiment in a line: Antibacterial activity against Staphylococcus aureus E19977 infected in NMRI mouse assessed as log reduction in intracellular bacterial cfu in peritoneum at 1 mg/kg, sc administered 2 hrs after infection measured after 4 hrs. The format is functional, organism-based. Also noted: dose 1 mg/kg. In short, it runs like this: (§2)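 Female NMRI mice (25–30 g) were infected i.p. with 0.5 ml of 10^7.7 CFU/ml in 5% mucin. […] Pooled washes were split into total, extracellular and intracellular fractions by 300 × g spin, lysostaphin, HBSS washes and water lysis. Counts were compared with untreated mice.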

The nature of data set [7]: Cmax in human at 1000 mg, po. The note with it: in vivo. The data set is classed as ADME, organism-based. Also on record: dose 1000 mg, route oral.
Data set [8] has as its system Staphylococcus aureus. The experiment in a line: Bactericidal activity against Staphylococcus aureus E19977 assessed as log reduction in cfu at 9 mg/liter after 24 hrs by time-kill study. The format is functional, organism-based. In short, it runs like this:
as §1

For data set [9], the system named is Staphylococcus aureus. The data set can be described thus: Antibacterial activity against Staphylococcus aureus E19977 infected in NMRI mouse assessed as log reduction in bacterial cfu in peritoneum at 1 mg/kg, sc administered 2 hrs after infection measured after 4 hrs. The data set is classed as functional, organism-based. Also noted: dose 1 mg/kg. In short, it runs like this: as §2

For data set [10], the system named is Staphylococcus aureus. The data set can be described thus: Bactericidal activity against Staphylococcus aureus E19977 assessed as log reduction in cfu at 1.5 mg/liter after 24 hrs by time-kill study. The data set is classed as functional, organism-based. In short, it runs like this:
as §1

The test system of data set [11] is Staphylococcus aureus. The data set can be described thus: Antibacterial activity against Staphylococcus aureus E19977 infected in NMRI mouse assessed as log reduction in extracellular bacterial cfu in peritoneum at 1 mg/kg, sc administered 2 hrs after infection measured after 4 hrs. Also noted: dose 1 mg/kg. The data set is classed as functional, organism-based. The essentials: as §2

The nature of data set [12]: Half life in human at 1000 mg, po. The format is ADME, organism-based. The note with it: in vivo.
The subject of data set [13] is Serum. The experiment in a line: Protein binding in human serum at 1000 mg, po. The format is ADME, organism-based. The settings on record: in vivo.
Data set [14] relates to Staphylococcus aureus. The experiment in a line: Antibacterial activity against Staphylococcus aureus E19977 infected in NMRI mouse assessed as log reduction in extracellular bacterial cfu in peritoneum at 10 mg/kg, sc administered 2 hrs after infection measured after 4 hrs. Also on record: dose 10 mg/kg. The data set is classed as functional, organism-based. The essentials:
(§3)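 Outbred female NMRI mice (25 to 30 g) received 0.5 ml of 10^7.7 CFU/ml inoculum in 5% mucin i.p. A single dose was given 2 h post-challenge, and mice were sampled 4 h later by 2.0 ml saline peritoneal wash, pooling two mice. Extracellular and intracellular fractions were separated by 300 × g centrifugation, lysostaphin, four HBSS washes and water lysis. Counts on blood agar; median of n = 8.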

For data set [15], the system named is Staphylococcus aureus. The experiment in a line: Bactericidal activity against Staphylococcus aureus E19977 assessed as log reduction in cfu at 9 mg/liter upto 24 hrs by time-kill study. The data set is classed as functional, organism-based. The essentials: (§4)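 In vitro kinetic model: exponential-phase bacteria at a final 10^6.3 CFU/ml were exposed to a starting concentration set to the human free peak level. Elimination followed the simulated human half-life. Samples were taken at 0, 2, 4, 6, 8, 12 and 24 h and counted on 5% blood agar (detection limit 25 CFU/ml). Growth controls were included; n = 2.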

For data set [16], the system named is Staphylococcus aureus. The data set can be described thus: Bactericidal activity against Staphylococcus aureus E19977 assessed as log reduction in cfu at 20 mg/liter upto 24 hrs by time-kill study. The format is functional. The essentials: as §4
For data set [17], the system named is Staphylococcus aureus. The experiment in a line: Antibacterial activity against Staphylococcus aureus E19977 infected in NMRI mouse assessed as log reduction in intracellular bacterial cfu in peritoneum at 10 mg/kg, sc administered 2 hrs after infection measured after 4 hrs. The format is functional, organism-based. Also on record: dose 10 mg/kg. The essentials:
as §3

For data set [18], the system named is Staphylococcus aureus. The data set can be described thus: Antibacterial activity against Staphylococcus aureus E19977 infected in NMRI mouse assessed as log reduction in bacterial cfu in peritoneum at 10 mg/kg, sc administered 2 hrs after infection measured after 4 hrs. The format is functional, organism-based. Also noted: dose 10 mg/kg. The essentials: as §3

Data set [19] concerns Homo sapiens. The experiment in a line: Half life in human at 240 mg, im. The data set is classed as ADME, organism-based. The note with it: in vivo.
The subject of data set [20] is Homo sapiens. The experiment in a line: Cmax in human at 240 mg, im. The format is ADME, organism-based. Also noted: dose 240 mg, route […]. The settings on record: in vivo.
The test system of data set [21] is Serum. The data set can be described thus: Protein binding in human serum at 240 mg, im. The data set is classed as ADME, cell-free.

In brackets after ≈: the same amount, converted by molar mass. Activity calls are given as the source filed them. No cut-off for these calls is given here. Bounds are passed on as bounds.

Usually MIC stands for the least concentration at which growth counts as inhibited. Read a low MIC as greater potency. The term Cmax denotes the highest concentration seen after dosing. Usually half-life stands for the time in which the quantity being followed falls by half. In the case of `CC[C@H]1OC(=O)[C@H](C)[C@@H](O[C@H]2C[C@@](C)(OC)[C@@H](O)[C@H](C)O2)[C@H](C)[C@@H](O[C@@H]2O[C@H](C)C[C@H](N(C)C)[C@H]2O)[C@](C)(O)C[C@@H](C)CN(C)[C@H](C)[C@@H](O)[C@]1(C)O` [AZITHROMYCIN], the outcome with Staphylococcus aureus [1], in the data set on Staphylococcus aureus [4], in the data set on Staphylococcus aureus [5], in the data set on Staphylococcus aureus [6], in the data set on Staphylococcus aureus [8] and in the data set with Staphylococcus aureus [9] was inactive. The result with Staphylococcus aureus [10] and in the data set on Staphylococcus aureus [11] was inactive. Besides, in the data set on Staphylococcus aureus [2], the result was Active. In the data set with Staphylococcus aureus [3], this molecule displayed a minimal inhibitory concentration (MIC) of 0.5 µg/mL (≈ 0.668 µM). Moreover, the Cmax in data set [7] is 1000 ng/mL. For the same molecule, in data set [12], the half-life was 10 h. The molecule also came in with an Activity in the data set on Serum [13] of 50%.

For GENTAMICIN [listing 1 of 2 here], the result in the data set with Staphylococcus aureus [1], in the data set on Staphylococcus aureus [14], with Staphylococcus aureus [4], in the data set with Staphylococcus aureus [5], with Staphylococcus aureus [8] and with Staphylococcus aureus [17] was inactive. The outcome with Staphylococcus aureus [10] and in the data set on Staphylococcus aureus [18] was inactive. For the same molecule, the FC with Staphylococcus aureus [15] was 4; with Staphylococcus aureus [16], more than 2. It took 0.38 µg/mL to inhibit growth in the data set on Staphylococcus aureus [3] (MIC).

In the data set with Homo sapiens [19], GENTAMICIN [listing 2 of 2 here] came in with a t1/2 of 2 h. This molecule yielded a Cmax with Homo sapiens [20] of 10000 ng/mL. The molecule also displayed an Activity in the data set on Serum [21] of 10%.

Source of the values: ChEMBL document CHEMBL1649157, “Intracellular activity of antibiotics against Staphylococcus aureus in a mouse peritonitis model” (Antimicrob Agents Chemother, 2009).
